# Screens from PubChem BioAssay.
# Compounds with a hit are over-represented: about 4.9% of the library has one in this group of screens.
# HSF-1 act: HSF-1 activators, primary screen, NIH3T3-HGL cells, MG132 stress, luminescence, single point | NIH3T3-HGL HSF-1 luciferase reporter, 8 h; 100% = twice DMSO control signal | activation, % at 9 µM | 300,000 compounds, 1.7% hits | AID 504408, 2011;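 active = mean replicate activation of at least 50% with a set share of replicates each reaching 50%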
# Lipid droplet: inhibitors of hepatocyte lipid droplet formation, primary screen, imaging, high-throughput imaging, BODIPY stain; AML12 mouse hepatocytes, oleate lipid droplets; inhibition, % at 6.5 µM; 240,000 compounds, 0.4% hits;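 active = lipid droplet intensity inhibited by at least 50%, with more than 500 cells counted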
#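 Material: mouse AML12 hepatocyte cell line, fixed after treatment; Timing: compound with oleate, overnight; Technique: high-content imaging of BODIPY-stained droplets and DAPI nuclei; Probe or stimulus: oleate, 100 µM final; Dosing: compound at 6.5 µM only.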
# PHOSPHO1 block: PubChem AID 1565; recombinant PHOSPHO1, absorbance phosphatase assay; inhibition, % at 13.3 µM; 290,000 compounds, 1.1% hits; in the data active = inhibition above about 60%
# CHT block: inhibitors of human choline transporter CHT; B-score at 10 µM; CHT-expressing cells, membrane potential dye, choline response; stronger effect = lower value; AID 488975, 2010; 310,000 compounds, 0.86% hits; High affinity choline transporter 1 (Homo sapiens), Q9GZV3;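 active = B-score over 3 SD under the library average, and starting fluorescence ratio not unusually high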;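 also: choline stimulus applied at its EC90 after an EC20 pre-addition; B-score computed on integrated fluorescence ratio after choline addition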
# Target sequence (Q9GZV3 whole entry, looked up): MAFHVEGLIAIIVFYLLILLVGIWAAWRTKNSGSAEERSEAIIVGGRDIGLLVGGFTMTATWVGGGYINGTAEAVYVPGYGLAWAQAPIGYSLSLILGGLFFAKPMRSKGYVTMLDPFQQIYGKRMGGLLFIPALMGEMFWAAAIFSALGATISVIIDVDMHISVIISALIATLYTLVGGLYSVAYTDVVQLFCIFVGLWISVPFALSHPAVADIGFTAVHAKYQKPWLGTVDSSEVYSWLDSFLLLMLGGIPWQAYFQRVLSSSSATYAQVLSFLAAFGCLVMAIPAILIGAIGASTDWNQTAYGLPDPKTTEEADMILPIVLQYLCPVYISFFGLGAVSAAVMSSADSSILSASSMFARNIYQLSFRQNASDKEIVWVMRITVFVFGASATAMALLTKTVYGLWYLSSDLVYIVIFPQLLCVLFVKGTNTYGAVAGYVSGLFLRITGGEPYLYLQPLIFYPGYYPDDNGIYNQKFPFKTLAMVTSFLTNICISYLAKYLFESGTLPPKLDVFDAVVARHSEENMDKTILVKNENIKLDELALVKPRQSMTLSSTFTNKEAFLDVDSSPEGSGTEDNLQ
# HSF1 inh: HSF1 inhibitors in luciferase reporter cells, primary screen, cell-based, NIH3T3, luminescence; NIH3T3-HGL HSE-luciferase, MG132-induced, luminescence 8 h; stronger effect = lower value; activity change, negative = inhibition, % at 7.5 µM (by protocol); 300,000 compounds, 0.77% hits;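 active = more than half of replicate wells show activity change below -50%, luminescence cut by over half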;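 also: luciferase reports HSF-1 transcriptional activity via heat shock element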
# CHT allo act: CHT positive allosteric modulators, primary screen, cell-based, membrane potential dye, choline EC20; 310,000 compounds, 0.49% hits; CHT-expressing cells; stronger effect = higher value; LV-AA mutant CHT in HEK293 cells; B-score at 10 µM; AID 488977, 2010; High affinity choline transporter 1 (Homo sapiens), Q9GZV3;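 active = initial fluorescence not abnormally high and integrated response B-score, plate-corrected, over 3 SD above library mean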
# Hits are given with their value; 0 = inactive; - = no result given.
SMILES,HSF-1 act,Lipid droplet,PHOSPHO1 block,CHT block,HSF1 inh,CHT allo act
COC(=O)c1ccc(CNC(=O)COC(=O)c2cc(Cl)nc(Cl)c2)cc1,0,0,0,0,0,0
O=C(CSc1nnc(-c2ccc(F)cc2)c2ccccc12)Nc1cccc(Cl)c1,0,0,0,0,0,0
Cc1cc(/C=N/NC(N)=O)c(C)c(CO)c1,0,-,0,0,0,0
COc1cccc(-c2nc3sc4c(c3c(=O)[nH]2)CCCCC4)c1,53,0,0,0,0,0
CSc1nnc(C2CCCN2)n1C (stereo not given),0,-,0,0,0,0
CC(=O)N1CCCc2cc(S(=O)(=O)NC(C(=O)NC3CCCCC3)C(C)C)ccc21 (stereo not given),0,0,0,0,0,0
O=C(C#Cc1ccccc1)Nc1cccc(F)c1,81.6,0,-,0,0,0
CCCC1(c2ccccc2)NC(=O)N(CC(=O)Nc2ccccc2C(F)(F)F)C1=O (stereo not given),0,0,0,0,0,0
c1ccc(OCc2cc(-c3ccccc3)no2)cc1,61.3,0,0,0,0,0
CCC(N1CCOC1=O)S(=O)(=O)c1ccc(C)cc1 (stereo not given),0,0,93,0,0,0
COc1ccc(/C=N/Nc2cc(C)nc3ccc(Br)cc23)cc1,59.4,0,0,0,0,0
Cn1cnc([N+](=O)[O-])c1Sc1ncccc1N,0,0,101.6,0,0,0
CNC(=O)NC(=O)C(OC(=O)Cc1cccc(C(F)(F)F)c1)c1ccccc1 (stereo not given),0,0,0,0,0,0
Cc1ccc(-c2nnn(CC(=O)N(Cc3ccccc3)C(C(=O)NC3CCCC3)c3ccncc3)n2)o1 (stereo not given),0,-,0,0,0,0
Cc1nc(S(=O)(=O)c2ccc(Cl)cc2)c(NCc2ccccc2)o1,64,0,0,0,0,0
COc1cc(/C=C2/SC(=S)N(CC(=O)O)C2=O)ccc1OC(=O)c1ccco1,0,0,0,0,0,0
COc1cc(-c2nc3cnccn3c2Nc2ccccc2)ccc1O,56.1,0,0,0,0,0
CC(=O)Nc1ccccc1N(CC(O)Cn1c2ccccc2c2ccccc21)S(=O)(=O)c1ccc(C)cc1 (stereo not given),0,0,0,0,0,0
Cc1nc2ccc(NC(=S)NCCCO)cc2nc1C,0,0,0,0,0,0
CCCCCN(C(=O)CCCSc1nncs1)c1c(N)n(CCCC)c(=O)[nH]c1=O,0,0,0,0,0,0
S=c1nc(-c2ccccc2)n(Cc2ccco2)c2c1CCCC2,-,-,88.7,-,-,-
O=C(Nc1ccccc1F)c1ccc([N+](=O)[O-])s1,101,0,0,0,0,0
Cc1cccc(C(C)C)c1NC(=O)c1ccc(COc2ccc3c(C)cc(=O)oc3c2)cc1,66,0,0,0,0,0
Cc1ccc(N2C(=O)C(Cl)=C(NCCO)C2=O)c(C)c1,0,0,0,0,0,0
COc1ccc(NC(=O)C2CC(=O)NC(Nc3cccc(C)c3)=N2)cc1 (stereo not given),86.8,0,0,0,0,0
SMILES,HSF-1 act,Lipid droplet,PHOSPHO1 block,CHT block,HSF1 inh,CHT allo act
CCn1c(SCC(=O)c2ccc(Cl)cc2)nnc1-c1ccoc1C,75.0,0,0,0,0,0
COc1ccc(CCNC(=O)CSc2nc3ccccc3o2)cc1OC,0,0,0,0,0,0
Cc1ccnc(NC(=O)CCC(=O)N(CC(=O)NC(C)(C)C)C2CCCC2)c1,0,0,0,0,0,0
Cc1onc(-c2ccccc2)c1C(=O)Nc1cccc(C#N)c1,0,0,0,0,0,0
COc1ccc(NC(=O)CCCCC#Cc2ccccc2)cc1,0,-,-,0,0,0
Cc1ccc(-n2nc3c4c(cccc4c2=O)-c2ccccc2-3)cc1,0,-,0,0,0,0
O=C(CSC1=NCCS1)Nc1ccc(F)cc1,0,0,0,0,0,0
O=C1NC(c2ccccc2)=C(c2ccc3ccccc3n2)C(c2ccc(F)cc2)N1 (stereo not given),0,0,0,0,0,0
CCN1CCSc2ccc(C(=O)NCc3ccc(OC(C)C)cc3)cc21,77.2,0,0,0,0,0
O=C(O)CCCNC(=O)CCCNC(=O)C(c1ccccc1)c1ccccc1,0,0,0,0,-63.7,0
CC(C)(C)NC(=O)C(c1ccncc1)N(Cc1ccco1)C(=O)c1ccc(-c2ccccc2)[nH]1 (stereo not given),138,0,0,0,0,0
Cc1ccc2oc(-c3ccccc3)c(C(=O)O)c(=O)c2c1,0,-,0,0,0,0
CC(C)c1ccc(NC(=O)COc2ccc(F)cc2C(=O)c2cnn(-c3ccccc3)c2)cc1,60.4,0,0,0,0,0
COc1ccccc1Nc1ncc(-c2cccs2)s1,0,-,82.0,0,0,0
CC(=O)c1ccc(NC(=S)Nc2ccc3[nH]c(=O)[nH]c3c2)cc1,0,0,0,0,0,0
N#Cc1ccccc1NC(=O)CC1c2ccccc2Oc2ccccc21,0,0,0,0,0,0
CCOC(=O)COc1c(Cl)cc(C2NC(=S)NC(c3ccccc3)=C2C(C)=O)cc1OCC (stereo not given),0,0,0,0,0,0
O=[N+]([O-])c1ccc(N=Nc2ncc[nH]2)cc1,0,0,0,0,-66.3,0
Oc1c(C(Nc2nccs2)c2ccc(C(F)(F)F)cc2)ccc2cccnc12 (stereo not given),0,0,0,-,-59,-
COc1cccc(NC(=O)C2C3C=CC4(O3)C2C(=O)N(C(C)C)C4C(=O)NC2CCCCC2C)c1 (stereo not given),0,0,0,0,0,0
CCn1c(C(C#N)/C(=N\S(=O)(=O)c2cccs2)c2ccccc2)nc2ccccc21 (stereo not given),0,0,0,0,-66.1,0
CN1CCc2c(sc3nc(NN)n(-c4ccc(Cl)cc4)c(=O)c23)C1,0,-,0,0,0,0
O=S(=O)(c1ccccc1)c1nc(-c2ccco2)oc1NCc1cccnc1,0,-,68,0,0,0
O=C(COc1ccccc1C(=O)O)Nc1ccc(SC(F)F)cc1,0,0,0,0,-86,0
Clc1ccc(SCc2cc(-c3ccccc3)on2)cc1,0,0,0,0,0,0
CCCn1nc(C(=O)NCc2ccc3c(c2)OCO3)c2ccccc2c1=O,0,0,0,0,0,0
Cc1ccc(C)c(NC(=O)CSc2nnc(CSc3nc(C)cc(C)n3)n2Cc2ccco2)c1,66,-,0,0,0,0
CC(C)(C)[C@H]1C=C(C(N)=O)O[C@@H](OCCCCO)C1,0,0,0,0,0,0
Cc1ccc2c(c1)C(=NC1CCCCC1)c1cc3ccccc3nc1-2,60.1,0,0,0,0,0
